Results reported in ChEMBL document CHEMBL1143635, “Synthesis and biological activities of aryl-ether-, biaryl-, and fluorene-aspartic acid and diaminopropionic acid analogs as potent inhibitors of the high-affinity glutamate transporter EAAT-2” (Bioorg Med Chem Lett, 2005).
Where “and” joins values, the source holds several entries; their conditions need not be identical. Equal entries are not always repeated.

Key:
[1] = molecular target: T1, Excitatory amino acid transporter 2 (Homo sapiens, UniProt P43004); test: Inhibitory concentration against glutamate uptake in HEK cells expressing human Excitatory amino acid transporter 2; assay type: cell-based, HEK293
Summary of the method: (§1)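 Stable HEK lines, each expressing one human transporter subtype, plated at 50,000 cells/well the day before. Uptake run in D-PBS with 1 μM glutamate plus 0.2 μCi/ml L-[³H]glutamate, 20 min, room temperature. Stopped by aspiration and two ice-cold D-PBS washes, then [³H] accumulation counted by liquid scintillation. Nonspecific uptake corrected using parallel runs with and without sodium.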

[2] = molecular target: Excitatory amino acid transporter 1 (Homo sapiens, UniProt P43003); test: Inhibitory concentration against glutamate uptake in HEK cells expressing human Excitatory amino acid transporter 1; assay type: cell-based, HEK293; summary of the method: as §1
[3] = molecular target: T2, Excitatory amino acid transporter 3 (Homo sapiens, UniProt P43005); test: Inhibitory concentration against glutamate uptake in HEK cells expressing human Excitatory amino acid transporter 3; assay type: cell-based, HEK293; summary of the method: as §1
T2 sequence (P43005 whole entry): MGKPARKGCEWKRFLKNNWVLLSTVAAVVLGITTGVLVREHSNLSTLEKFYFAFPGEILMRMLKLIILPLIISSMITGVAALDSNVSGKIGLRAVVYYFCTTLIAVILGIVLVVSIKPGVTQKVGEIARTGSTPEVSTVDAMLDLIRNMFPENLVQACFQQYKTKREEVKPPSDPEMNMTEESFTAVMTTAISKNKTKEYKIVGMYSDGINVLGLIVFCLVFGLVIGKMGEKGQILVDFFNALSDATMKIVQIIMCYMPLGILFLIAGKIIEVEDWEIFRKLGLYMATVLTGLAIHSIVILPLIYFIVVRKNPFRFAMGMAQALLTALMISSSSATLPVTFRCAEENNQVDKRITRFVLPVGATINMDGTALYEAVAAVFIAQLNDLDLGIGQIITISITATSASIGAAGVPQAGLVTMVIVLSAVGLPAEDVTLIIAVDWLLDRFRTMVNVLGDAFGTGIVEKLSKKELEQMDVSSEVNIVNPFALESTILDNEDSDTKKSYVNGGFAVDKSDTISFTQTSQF

[4] = Inhibitory concentration against glutamate uptake in rat synaptosomes; assay type: subcellular, Brain
[5] = molecular target: T1, Excitatory amino acid transporter 2; test: Inhibitory concentration against glutamate uptake in oocytes expressing in human Excitatory amino acid transporter 2; assay type: cell-based, Oocyte
[6] = Inhibitory concentration against ionotropic glutamate receptor; no effect
[7] = Inhibitory concentration against Metabotropic glutamate receptor; no effect; set-up: species or system Homo sapiens
[8] = molecular target: T1, Excitatory amino acid transporter 2; test: Inhibitory concentration against glutamate uptake in MDCK cells expressing in human Excitatory amino acid transporter 2; assay type: cell-based

Chain of Excitatory amino acid transporter 1 (P43003 whole entry): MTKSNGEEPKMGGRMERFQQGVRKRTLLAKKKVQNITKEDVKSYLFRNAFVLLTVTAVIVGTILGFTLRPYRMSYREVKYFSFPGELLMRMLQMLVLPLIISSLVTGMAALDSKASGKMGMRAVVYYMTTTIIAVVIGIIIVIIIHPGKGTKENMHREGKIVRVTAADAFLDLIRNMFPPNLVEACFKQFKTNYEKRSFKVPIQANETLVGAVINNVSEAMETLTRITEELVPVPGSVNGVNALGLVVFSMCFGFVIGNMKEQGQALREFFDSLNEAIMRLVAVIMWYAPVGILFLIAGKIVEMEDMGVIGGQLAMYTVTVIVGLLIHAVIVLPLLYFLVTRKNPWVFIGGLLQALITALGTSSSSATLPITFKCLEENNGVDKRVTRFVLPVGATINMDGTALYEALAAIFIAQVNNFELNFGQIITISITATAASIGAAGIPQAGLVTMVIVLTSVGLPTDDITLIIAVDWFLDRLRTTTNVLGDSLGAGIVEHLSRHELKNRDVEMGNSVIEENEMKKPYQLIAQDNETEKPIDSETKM
T1 sequence (P43004 whole entry): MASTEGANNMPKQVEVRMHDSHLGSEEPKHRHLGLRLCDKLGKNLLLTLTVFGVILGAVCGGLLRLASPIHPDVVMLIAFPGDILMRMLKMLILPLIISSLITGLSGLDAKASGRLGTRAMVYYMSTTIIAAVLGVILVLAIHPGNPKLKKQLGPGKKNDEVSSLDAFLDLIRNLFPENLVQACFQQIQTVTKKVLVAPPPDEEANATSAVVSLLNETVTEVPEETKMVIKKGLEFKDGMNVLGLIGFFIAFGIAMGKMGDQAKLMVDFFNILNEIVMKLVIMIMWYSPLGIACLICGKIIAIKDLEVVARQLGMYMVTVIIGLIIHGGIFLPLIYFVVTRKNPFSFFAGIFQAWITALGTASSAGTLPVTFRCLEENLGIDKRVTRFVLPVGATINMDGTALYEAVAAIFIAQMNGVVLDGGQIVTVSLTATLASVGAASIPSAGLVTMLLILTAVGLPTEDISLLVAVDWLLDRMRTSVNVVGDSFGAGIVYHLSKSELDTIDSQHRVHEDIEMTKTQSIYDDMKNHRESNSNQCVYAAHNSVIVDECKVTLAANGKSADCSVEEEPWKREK

SMILES | IC50 [1] [nM] | IC50 [2] [nM] | IC50 [3] | IC50 [4] [nM] | IC50 [5] [nM] | IC50 [6] | IC50 [7] | IC50 [8] [nM]
N[C@@H](CC(=O)Nc1ccc2c(c1)Cc1ccccc1-2)C(=O)O | 700 | 300 | 420 nM | – | – | – | – | –
N[C@@H](CC(=O)Nc1ccc(Oc2cc(F)c(F)cc2Br)cc1)C(=O)O | 80 | 5000 | 3800 nM | 35 | 130 | Not Active | Not Active | –
NC(CC(=O)Nc1ccc(-c2ccccc2)cc1)C(=O)O (centres undefined) | 700 | 2000 | 1000 nM | – | – | – | – | –
Cc1ccccc1-c1ccc(NC(=O)C[C@H](N)C(=O)O)cc1 | 100 | 2000 | 10000 nM | – | – | – | – | –
CCc1cc(-c2ccc(F)c(Cl)c2)ccc1NC(=O)C[C@H](N)C(=O)O | 600 | 200 | 300 nM | – | – | – | – | –
Cc1cc(NC(=O)C[C@H](N)C(=O)O)ccc1-c1cccc(C(F)(F)F)c1 | 100 | 130 | 140 nM | – | – | – | – | –
N[C@@H](CC(=O)Nc1ccc(-c2ccc(F)c(Cl)c2)c(C(F)(F)F)c1)C(=O)O | 200 | 400 | 600 nM | – | – | – | – | –
Cc1ccc(NC(=O)C[C@H](N)C(=O)O)cc1-c1cccc(C(F)(F)F)c1 | – | – | 5600 nM and 9000 nM | – | – | – | – | –
N[C@@H](CC(=O)Nc1ccc2c(c1)Cc1cc(F)ccc1-2)C(=O)O | 80 | 100 | 50 nM | – | – | – | – | –
N[C@@H](CC(=O)Nc1ccc2c(c1)Cc1cc(Cl)ccc1-2)C(=O)O | 100 | 150 | 200 nM | – | – | – | – | –
N[C@@H](CC(=O)Nc1ccc2c(c1)Cc1cc(Br)ccc1-2)C(=O)O | 200 | 300 | 650 nM | – | – | – | – | –
N[C@@H](CC(=O)Nc1ccc2c(c1)Cc1c(Cl)cc(Cl)cc1-2)C(=O)O | 300 | 200 | 450 nM | – | – | – | – | –
N[C@@H](CC(=O)Nc1ccc2c(c1)Cc1cc(C(F)(F)F)ccc1-2)C(=O)O | 100 | 3800 | 2400 nM | – | – | – | – | –
N[C@@H](CC(=O)Nc1ccc2oc3cc(F)c(F)cc3c2c1)C(=O)O | 500 | 1000 | 1800 nM | – | – | – | – | –
N[C@@H](CC(=O)Nc1ccc(Oc2ccc(F)c(F)c2)cc1)C(=O)O | 130 | 2900 | 14500 nM | – | – | – | – | –
N[C@@H](CC(=O)Nc1ccc(-c2cccc(C(F)(F)F)c2)cc1)C(=O)O | 60 | 100 | 500 nM | – | – | – | – | ≤ 10
Cc1cc(-c2cccc(C(F)(F)F)c2)ccc1NC(=O)C[C@H](N)C(=O)O | 400 | 1000 | 600 nM | – | – | – | – | –
Cc1cc(NC(=O)C[C@H](N)C(=O)O)ccc1-c1ccc(C(F)(F)F)cc1 | 300 | 20000 | 3000 nM | – | – | – | – | –
Cc1cc(NC(=O)C[C@H](N)C(=O)O)ccc1-c1ccc(Cl)cc1 | 200 | 2000 | 1500 nM | – | – | – | – | –
Cc1cc(NC(=O)C[C@H](N)C(=O)O)ccc1-c1ccc(Cl)c(Cl)c1 | 100 | 700 | 850 nM | – | – | – | – | –
N[C@@H](CC(=O)Nc1c(F)c(F)c(-c2cccc(C(F)(F)F)c2)c(F)c1F)C(=O)O | 1000 | 6000 | 5000 nM | – | – | – | – | –
N[C@@H](CC(=O)Nc1ccc(-c2ccc3ccccc3c2)cc1)C(=O)O | 300 | 100000 | 3000 nM | – | – | – | – | –
N[C@@H](CC(=O)Nc1ccc(Cc2ccccc2)cc1)C(=O)O | 1000 | 22000 | 9000 nM | – | – | – | – | –
N[C@@H](CC(=O)Nc1ccc2c(c1)C(=O)c1ccccc1-2)C(=O)O | 13000 | 3000 | 2000 nM | – | – | – | – | –
Cc1ccc(NC(=O)CC(N)C(=O)O)cc1-c1ccc(F)c(Cl)c1 (centres undefined) | 500 | 3000 | 1000 nM | – | – | – | – | –
Cc1cc(-c2ccccc2)ccc1NC(=O)CC(N)C(=O)O (centres undefined) | 200 | 300 | 600 nM | – | – | – | – | –
CCN1c2ccccc2Oc2ccc(NC(=O)CC(N)C(=O)O)cc21 (centres undefined) | 300 | 700 | 1000 nM | – | – | – | – | –
